Records with an inconclusive call do not appear.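 How the source made its calls, unless noted: active means RAM network inhibition above 8.4% in each of two replicates, 3 SD over the compound average; inconclusive means above 8.4% inhibition in only one replicate; inactive means 8.4% inhibition or less in each replicate.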
Experiments:
[1] = S. cerevisiae growth inhibition in permissive medium (OD615), pilot counter-assay for S. cerevisiae lifespan shortening project, permissive growth control (AID 705;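 active means growth inhibition above 25% in both replicates, a cutoff set 3 SD above the mean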); settings: OD615, 24 h, at 10 µM, active compounds read high
Outline: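 Test system: Saccharomyces cerevisiae strain carrying genetically modified DeaD replicative-lifespan system; buffer or medium: SC raffinose/galactose permissive medium; dosing: one dose 10 µM, DMSO 0.25% final; times: 24 h exposure, 30 °C; measured by: OD at 615 nm; read-out basis: growth inhibition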

[2] = S. cerevisiae growth inhibition in restrictive medium, OD615, pilot screen, restrictive growth control, yeast lifespan reduction project (AID 706;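 active means growth inhibition above a set limit, 3 SD over mean compound inhibition, in both replicates, cut at about 43% in these data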;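 further: modified DeaD lifespan yeast strain shifted to restrictive glucose medium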); settings: OD615, 48 h, at 10 µM, active compounds read high
Outline: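 material = engineered S. cerevisiae DeaD strain | buffer or medium = glucose-based CSMM-D restrictive medium | dosing = one concentration, 10 µM final, 0.25% DMSO | schedule = 4 h pre-growth plus 48 h compound exposure, 30 °C | detection = OD615 absorbance reading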

[3] = doxorubicin toxicity protection in MRP-1 cells – H69AR cells, CellTiter-Glo, duplicate, MRP-1 activator project, pilot screen (AID 807;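 active means viability increase at or above a cutoff of the median across tested compounds plus 3 SD, cut at about 8.5% in these data, passing the limit was not always enough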;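 further: compound pretreatment 18-22 h then 72 h combined with doxorubicin; 0% = doxorubicin alone and 100% = vehicle without doxorubicin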); settings: H69AR viability with doxorubicin, CellTiter-Glo luminescence; at 10 µM; active compounds read high
[4] = viability of HCT116 without oncogenic beta-catenin – human colon tumor cells, pilot screen (AID 823;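 active means cell viability at or below a set limit in both duplicate runs, the limit being the all-compound median minus 4 SD, cut at about 23% in these data, passing the limit was not always enough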;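 further: 0% = wells killed by 20 µM Hyamine and 100% = untreated DMSO cell wells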); settings: HCT116 beta-catenin knockout viability, CellTiter-Glo, 60 h; at 10 µM; active compounds read low
[5] = viability of PTEN-null HCT116 cells – cell-based, HCT116 clonal line, CellTiter-Glo, pilot screen (AID 824;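 active means viability at or below 27.92% in each of two runs, the all-compound median minus 4 SD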;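 further: 0% = 20 µM Hyamine control and 100% = vehicle cell control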); settings: HCT116 PTEN-deleted viability, 60 h, at 10 µM, active compounds read low
[6] = RAM pathway blockade in budding yeast – dse1pr::URA3 reporter, 5-FOA selection, pilot screen (AID 869;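 active means inhibition over a set limit, the all-compound mean plus 3 SD, in both replicate runs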;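 further: 0% = DMSO wells with no growth and 100% = 10 µM 1-NA-PP1 with full growth; RAM network block rescues cells from 5-FOA so hits raise OD615 growth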); settings: S. cerevisiae dse1pr::URA3 5-FOA growth, OD615, 2 d; at 10 µM; active compounds read high; strain carries analog-sensitive mutant Cbk1 kinase
[7] = RAM signaling pathway blockade in yeast – S. cerevisiae, Pdr1DBD-CYC8 efflux-inhibited sensitized strain, primary screen (AID 1298);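 further: 0% = DMSO untreated cells without growth and 100% = 10 µM 1-NA-PP1 full growth; higher means more yeast growth rescued from 5-FOA killing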; settings: S. cerevisiae cbk1-as DSE1-URA3 strain, 5-FOA growth OD615, 2 d; at 50 µM; active compounds read high

O=C(Nc1c(F)cc(F)cc1Br)c1cc(-c2ccc(O)cc2)on1
inactive: growth inhibition [1] -17.7% | growth inhibition [2] 5.22% | viability increase [3] -4.92% | viability [4] 92% | viability [5] 85.4% | inhibition [6] 0.53% | RAM network inhibition [7] -0.21%

CCOC(=O)N1CCN(CC(=O)Nc2ccc(C)cc2)CC1
inactive: growth inhibition [1] -4.43% | growth inhibition [2] 4.79% | viability increase [3] -3.03% | viability [4] 98.3% | viability [5] 100% | inhibition [6] 1.11% | RAM network inhibition [7] -0.15%

N#CCn1nnc(-c2ccc3c(c2)OCO3)n1
inactive: growth inhibition [1] -5.24% | growth inhibition [2] 3.03% | viability increase [3] 3.41% | viability [4] 98.5% | viability [5] 103% | inhibition [6] 0.46% | RAM network inhibition [7] 0.16%

Cc1cc(=O)oc2cc(OCC(O)CN3CCN(c4ccc(F)cc4)CC3)ccc12 (stereo not given)
inactive: growth inhibition [1] -10.4% | growth inhibition [2] -2.92% | viability increase [3] -0.12% | viability [4] 74.5% | viability [5] 80.8% | inhibition [6] 0.85% | RAM network inhibition [7] -0.18%

O=C1NCCCC1C(=O)NCCNC(=O)C(F)(F)F (stereo not given)
inactive: growth inhibition [1] -4.04% | growth inhibition [2] -0.705% | viability increase [3] -1.47% | viability [4] 101% | viability [5] 94.7% | inhibition [6] 0.3% | RAM network inhibition [7] 4.25%

COc1ccc(N(CC(=O)NC2CCCCCCC2)S(=O)(=O)c2c(C)nn(C)c2C)cc1
inactive: growth inhibition [1] -20.7% | growth inhibition [2] -13.6% | viability increase [3] -2.87% | viability [4] 89.2% | viability [5] 87.5% | inhibition [6] 1.31% | RAM network inhibition [7] 0.05%

COc1ccc(CC(=O)Nc2cc(=O)n(C)c(=O)n2C)cc1
inactive: growth inhibition [1] -5.75% | growth inhibition [2] -4.35% | viability increase [3] 0.44% | viability [4] 102% | viability [5] 91% | inhibition [6] 1.85% | RAM network inhibition [7] -2.12%

Cc1cccc(C)c1OCC(O)Cn1ccnc1C (stereo not given)
inactive: growth inhibition [1] 1.01% | growth inhibition [2] 0.215% | viability increase [3] -1.6% | viability [4] 81.1% | viability [5] 84.7% | inhibition [6] 1.08% | RAM network inhibition [7] -0.1%

CCC(C)NC(=O)C(NS(=O)(=O)c1ccc2c(c1)c(=O)n(C)c(=O)n2C)c1ccccc1 (stereo not given)
inactive: growth inhibition [1] -5.69% | growth inhibition [2] -11.3% | viability increase [3] -1.17% | viability [4] 101% | viability [5] 96.6% | inhibition [6] 1.19% | RAM network inhibition [7] 4.7%

CN1CCN(c2cc(=O)n(-c3ccc(Cl)cc3)c(=O)[nH]2)CC1
inactive: growth inhibition [1] -1.55% | growth inhibition [2] -1.23% | viability increase [3] 0.27% | viability [4] 108% | viability [5] 102% | inhibition [6] 0.42% | RAM network inhibition [7] 2.42%

O=C(Nc1nc2ccccc2s1)c1ccc(Cl)s1
inactive: growth inhibition [1] -14.7% | growth inhibition [2] -29.6% | viability increase [3] -3.11% | viability [4] 88.3% | viability [5] 77% | inhibition [6] 2.79% | RAM network inhibition [7] 1.32%

Cc1nc2ccc(S(=O)(=O)NC(C(=O)N3CCn4c3nc3ccccc34)C(C)C)cc2s1 (stereo not given)
inactive: growth inhibition [1] 0.9% | growth inhibition [2] 8.13% | viability increase [3] -1.67% | viability [4] 102% | viability [5] 97.2% | inhibition [6] 1.02% | RAM network inhibition [7] 5.83%

COc1ccc(C(=O)N2CCC(C(=O)Nc3cccc(C)c3)CC2)cc1OC
inactive: growth inhibition [1] -0.875% | growth inhibition [2] -15.3% | viability increase [3] -2.37% | viability [4] 106% | viability [5] 96.7% | inhibition [6] 0.29% | RAM network inhibition [7] 2.75%

COc1ccc(OC)c2sc(NC(=O)C3COc4ccccc4O3)nc12 (stereo not given)
inactive: growth inhibition [1] -19.7% | growth inhibition [2] -10.6% | viability increase [3] -3.63% | viability [4] 101% | viability [5] 95.6% | inhibition [6] -0.125% | RAM network inhibition [7] 2.87%

O=C(NCC1COc2ccccc2O1)C1C2C=CC3(CN(Cc4ccccc4Cl)C(=O)C13)O2 (stereo not given)
inactive: growth inhibition [1] -6.06% | growth inhibition [2] -7.88% | viability increase [3] -1% | viability [4] 84.2% | viability [5] 84% | inhibition [6] 1.02% | RAM network inhibition [7] 0%
